Activity calls are given as the source filed them. The rule behind the calls is not given here.
Key:
Danio rerio [1] = species on record: Danio rerio; assay: Antiangiogenic activity in Tg(fli:eGFP) zebrafish embryo assessed as effect on phynotypic changes after 72 hrs post fertilization by fluorescence microscopic analysis; assay type: functional, organism-based
Method in brief: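 Tg(fli1:eGFP) zebrafish embryos were selected at 48 hpf, 20–25 per well, and exposed to bile acids at 6.25, 12.5 and 25 μM in embryo water from DMSO stocks. Vehicle was 0.1% DMSO. At 72 hpf the solutions were replaced with fresh embryo water. Embryos were anesthetized with tricaine and imaged by stereo and fluorescence microscopy for sub-intestinal vessel sprouting and branching. Two experiments, 50 embryos per group.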

Danio rerio [2] = species on record: Danio rerio; assay: Toxicity in zebrafish embryo assessed as reduction in embryo survival up to 50 uM; assay type: organism-based; settings: in vivo
HUVEC [3] = assay: Cytotoxicity against HUVEC assessed as reduction in cell death up to 12.5 uM after 24 hrs by MTT assay; assay type: cell-based; settings: human
Method in brief: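 HUVECs (passages 2–5, complete EBM-2) seeded at 5 × 10³ cells/well and left 24 h to adhere. Serum-starved 4 h, then exposed to bile acids (serial dilutions, 100 to 6.25 μM) in complete medium for 24 h. MTT added for 4 h at 37 °C, formazan dissolved in DMSO, absorbance read at 550 nm. Run in triplicate; three independent experiments.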

HUVEC [4] = assay: Induction of angiogenesis in HUVEC assessed as increase in tube formation at 12.5 uM after overnight incubation by inverted microscopic analysis; assay type: functional, cell-based; settings: Homo sapiens
Method in brief: (§1)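 Wells coated with Matigel:plain EBM-2 (1:1). HUVECs added at 2 × 10⁵ cells/well with bile acid (12.5 or 25 μM) or vehicle and left overnight. Bright-field images at 10× from five fields per well; nodes and tube lengths counted. Triplicate, three independent experiments; one-way ANOVA with Dunnett's test.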

HUVEC [5] = assay: Induction of angiogenesis in HUVEC assessed as increase in number of nodes at 12.5 uM after overnight incubation by inverted microscopic analysis relative to control; assay type: functional, Homo sapiens; method in brief: as §1
HUVEC [6] = assay: Antiangiogenic activity in HUVEC assessed as inhibition of endothelial tube formation at 25 uM after overnight incubation by inverted microscopic analysis; assay type: functional, cell-based; settings: Homo sapiens
Method in brief: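 HUVECs at passages 2–5 were seeded at 2 × 10^5 cells per well on a gelled basement membrane matrix, made as Matrigel mixed 1:1 with plain EBM-2. Bile acids were added at 12.5 and 25 μM, with DMSO as vehicle control, and cells were treated overnight. Bright-field images were taken at 10× from five fields per well. Nodes and tube lengths were quantified. Runs were in triplicate; statistics by one-way ANOVA (Dunnett).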

Danio rerio [7] = species on record: Danio rerio; assay: Pro-angiogenic activity in Tg(fli:eGFP) zebrafish embryo assessed as increase in sprouting of sub-intestinal veins at 12.5 uM after 72 hrs post fertilization by fluorescence microscopic analysis; assay type: functional, organism-based
Method in brief: (§2)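 Tg(fli1:eGFP) embryos selected at 48 hpf, 20–25 per well, raised at 28.5 °C. Bile acids (DMSO stock, diluted in embryo water) given at 6.25, 12.5 or 25 μM; 0.1% DMSO as vehicle control. Solutions replaced with fresh water at 72 hpf, embryos anaesthetised with tricaine and sub-intestinal vessels imaged by fluorescence. Scored as percentage of embryos; two experiments, 50 embryos/group.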

Danio rerio [8] = species on record: Danio rerio; assay: Pro-angiogenic activity in Tg(fli:eGFP) zebrafish embryo assessed as increase in branching of sub-intestinal veins at 12.5 uM after 72 hrs post fertilization by fluorescence microscopic analysis; assay type: functional, organism-based; method in brief: as §2
Danio rerio [9] = species on record: Danio rerio; assay: Pro-angiogenic activity in Tg(fli:eGFP) zebrafish embryo assessed as increase in sprouting and branching of sub-intestinal vessels (after 72 hrs post fertilization by fluorescence microscopic analysis; assay type: functional, organism-based; method in brief: as §2
Danio rerio [10] = species on record: Danio rerio; assay: Pro-angiogenic activity in Tg(fli:eGFP) zebrafish embryo assessed as arcades formation at 12.5 uM after 72 hrs post fertilization by fluorescence microscopic analysis; assay type: functional, organism-based; method in brief: as §2
Danio rerio [11] = species on record: Danio rerio; assay: Pro-angiogenic activity in Tg(fli:eGFP) zebrafish embryo assessed as sub-intestinal vein baskets extending towards ventral side at 12.5 uM after 72 hrs post fertilization by fluorescence microscopic analysis; assay type: functional, organism-based; method in brief: as §2
HUVEC [12] = assay: Increase in VEGFR1 m-RNA expression in HUVEC at 12.5 uM after 12 to 24 hrs by RT-qPCR analysis; assay type: functional, cell-based; settings: Homo sapiens
Method in brief: (§3)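 HUVECs treated with 12.5 μM bile acid or DMSO for 12 and 24 h. Total RNA extracted and 1 μg reverse-transcribed. SYBR-green qPCR for VEGFR1/VEGFR2: 95 °C 10 min, then 40 cycles of 95 °C 5 s / 60 °C 30 s. ΔΔCT normalised to GAPDH and expressed as fold change over control; repeated twice.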

HUVEC [13] = assay: Increase in VEGFR2 m-RNA expression in HUVEC at 12.5 uM after 12 to 24 hrs by RT-qPCR analysis; assay type: functional, cell-based; settings: Homo sapiens; method in brief: as §3
HUVEC [14] = assay: Increase in MMP9 level in HUVEC at 12.5 uM after 24 hrs by ELISA; assay type: functional, cell-based; settings: Homo sapiens
Method in brief: (§4)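 HUVECs in 6-well plates treated with 12.5 μM bile acid or DMSO vehicle. Medium supernatant collected 12 and 24 h after treatment. MMP9 measured by ELISA with HRP read-out at 405 nm, concentration interpolated from an MMP9 standard curve. Experiments done in duplicate.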

HUVEC [15] = assay: Decrease in MMP9 level in HUVEC at 12.5 uM after 24 hrs by ELISA; assay type: functional, cell-based; settings: Homo sapiens; method in brief: as §4
HUVEC [16] = assay: Pro-angiogenic activity in HUVEC assessed as stress fiber formation at 12.5 uM after overnight incubation by FITC-conjugated phalloidin staining based confocal microscopic analysis; assay type: functional, cell-based; settings: Homo sapiens
Method in brief: (§5)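 HUVECs grown to 70% confluency on coverslips and treated with bile acids overnight. Fixed in 4% paraformaldehyde for 5 min and blocked with 1% BSA/0.1% Triton X-100 for 2 h. Stained with anti-VE-cadherin (1:200, 4 °C overnight) plus Alexa-488 secondary, FITC-phalloidin (1:100) for F-actin, and DAPI. Confocal imaging; repeated twice.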

HUVEC [17] = assay: Pro-angiogenic activity in HUVEC assessed as decrease in VE-cadherin expression at 12.5 uM after overnight incubation by FITC-conjugated phalloidin staining based confocal microscopic analysis; assay type: functional, cell-based; settings: Homo sapiens; method in brief: as §5
HUVEC [18] = assay: Pro-angiogenic activity in HUVEC assessed as decrease in cell-to-cell contact at 12.5 uM after overnight incubation by FITC-conjugated phalloidin staining based confocal microscopic analysis; assay type: functional; settings: Homo sapiens; method in brief: as §5
HUVEC [19] = assay: Cytotoxicity against HUVEC assessed as reduction in cell viability at 6.25 to 100 uM after 24 hrs by MTT assay; assay type: cell-based; settings: human
Method in brief: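 HUVECs at passages 2–5 were seeded at 5 × 10^3 cells per well in complete EBM-2 and allowed to adhere for 24 h. They were serum-starved 4 h, then given serially diluted bile acids (100 to 6.25 μM) in complete medium for 24 h. MTT was added for 4 h at 37 °C. Formazan was dissolved in DMSO and absorbance read at 550 nm. Three independent experiments.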

HUVEC [20] = assay: Induction of angiogenesis in HUVEC assessed as increase in tube length at 12.5 uM after overnight incubation by inverted microscopic analysis; assay type: functional, cell-based; settings: Homo sapiens; method in brief: as §1
HUVEC [21] = assay: Increase in wound healing in HUVEC at 12.5 uM after 18 to 24 hrs by phase contrast microscopic analysis; assay type: functional, cell-based; settings: Homo sapiens
Method in brief: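 HUVECs grown to a confluent monolayer in 12-well plates and serum-deprived overnight. Scratched with a p200 tip, washed with DPBS, then given complete EBM-2 with 12.5 μM bile acid or DMSO vehicle. Imaged from a marked reference point at 0 h and after 18–24 h (phase contrast, 10×); percentage of migrated cells versus control. Triplicate; Dunnett's test.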

Danio rerio [22] = species on record: Danio rerio; assay: Pro-angiogenic activity in Tg(fli:eGFP) zebrafish embryo at 6.25 uM after 72 hrs post fertilization by fluorescence microscopic analysis; assay type: functional, organism-based; method in brief: as §2

`O=c1cc(N2CCOCC2)oc2c(-c3ccccc3)cccc12` was tested, and the Activity (Danio rerio [1]) was “Active”.
With `C[C@H](CCC(=O)O)[C@H]1CC[C@H]2[C@@H]3[C@H](O)C[C@@H]4C[C@H](O)CC[C@]4(C)[C@H]3CC[C@]12C` [CHENODIOL] the Activity (Danio rerio [2]) was “Non-Toxic”, the Activity (HUVEC [3]) was “Non-Toxic” and the Activity (HUVEC [4]) was “Active”. The Activity (HUVEC [5]) was 150%, the Activity (HUVEC [6]) was “inactive” and the Activity (Danio rerio [7]) was “Active”. The Activity (Danio rerio [8]) was “Active”, the Activity (Danio rerio [9]) was “Dose-dependent effect” and the Activity (Danio rerio [10]) was “Active”. For the same molecule, the Activity (Danio rerio [11]) was “Active”, the Activity (HUVEC [12]) was “Active” and the Activity (HUVEC [13]) was “Active”. The Activity (HUVEC [14]) was “Active”, the Activity (HUVEC [15]) was “Active” and the Activity (HUVEC [16]) was “Active”. For the same molecule, the Activity (HUVEC [17]) was “Active”, the Activity (HUVEC [18]) was “Active” and the Activity (HUVEC [19]) was “Non-Toxic”. For the same molecule, the Activity (HUVEC [20]) was “Active”, the Activity (HUVEC [21]) was “Active” and the Activity (Danio rerio [22]) was “Active”.

— ChEMBL document CHEMBL4257469, “Deciphering the role of hydrophobic and hydrophilic bile acids in angiogenesis using in vitro and in vivo model systems” (Medchemcomm, 2017)
